Data taken from publication PMC6555264 (Infection and Drug Resistance, 2019).
Several values for one entry are separate records, joined by “and”; a condition that tells them apart may be missing. Equal entries are not always repeated.

Assays:
[1] = system: A. baumannii; assay: Broth microdilution MIC, alone and with AR-12; format: cell-based, Acinetobacter baumannii; conditions: for MIC: strain 34299 (JMI Laboratories), drug alone; for fold reduction of MIC in the presence of 4 μg/ml of AR-12: MDR A. baumannii (2 out of 4 strains tested); for MIC (4 µg/ml AR-12): strain 34299, with 4 µg/ml AR-12
In short: (§1)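 Colonies from Mueller-Hinton II agar (37°C, overnight) were suspended in PBS, sized by OD600 and diluted in CAMHB, giving a final inoculum of 5×10^5 CFU/ml. Single-drug MICs: 96-well round-bottom plates, static 37°C for 18–24 h, growth scored visually. Checkerboard: twofold polymyxin B or colistin (0.13–64 or 128 μg/ml) against twofold test compound (1–64 or 128 μg/ml; DMSO stock), incubated 16–20 h.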

[2] = system: B. mallei; format: cell-based, Burkholderia mallei
[3] = system: B. pseudomallei; format: cell-based, Burkholderia pseudomallei
[4] = system: Enterobacter cloacae; format: cell-based
[5] = system: K. pneumoniae; assay: Broth microdilution MIC, alone and with AR-12; format: cell-based, Klebsiella pneumoniae; conditions: for MIC: drug alone; for MIC (4 µg/ml AR-12): with 4 µg/ml AR-12
In short: as §1

[6] = system: Proteus mirabilis; format: cell-based
[7] = system: Providencia stuartii; format: cell-based
[8] = system: Serratia marcescens; format: cell-based
[9] = system: panel of MDR Gram-negative pathogenic bacterial strains; assay: Broth dilution MIC, whole panel; format: cell-based; conditions: for fold reduction of MIC in the presence of AR-12: certain polymyxin-resistant Gram-negative bacterial strains
In short: as §1

[10] = system: A. baumannii strains and K. pneumoniae strains; assay: Dansyl polymyxin permeability assay; format: cell-based; conditions: increasing concentrations of AR-12; depending on the strain; DP 0.6 μM
In short: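 Log-phase cells (overnight culture subcultured 1:100 for 2–3 h) were pelleted at 0.5 OD-equivalent and resuspended in 1 ml of 5 mM HEPES at room temperature. Fluorescence was read at room temperature (ex 320, em 500 nm), with cell-free wells subtracted. Two or more repeats.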

[11] = system: A. baumannii and K. pneumoniae strains; assay: N-phenyl-1-naphthylamine; format: cell-based; conditions: AR-12 4 μg/ml and 8 μg/ml
In short: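 Cell suspensions were prepared as for the dansyl polymyxin assay (log phase, in 5 mM HEPES). Cells were added at 1:4 to a HEPES/NPN/test compound mix, in triplicate. Fluorescence was read at room temperature (ex 355, em 405 nm), with cell-free wells subtracted. Two or more independent repeats.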

[12] = Pharmacokinetic study in mice, oral; format: in vivo, Balb/c mice
In short: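 Female Balb/c mice received a single oral dose of test compound at 80 mg/kg, formulated at 8 mg/mL in 10% Solutol HS 15. Plasma was sampled at 0, 0.5, 1, 2, 4, 8, 10 and 24 h, with 3 mice per time point. Drug levels were quantified by HPLC.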

[13] = Maximum tolerated dose in mice; format: in vivo; conditions: p.o.
[14] = Protein binding in mice; format: in vitro ADME
[15] = system: cyclooxygenase 2 (COX-2); conditions: eukaryotic host; cited from earlier work
[16] = system: Francisella strains; conditions: cited from earlier work
[17] = system: Francisella tularensis and F. novicida in THP-1 macrophages; conditions: cited from earlier work
[18] = system: ampicillin and kanamycin-resistant E. coli strain; conditions: laboratory-generated ampicillin and kanamycin-resistant E. coli; cited from earlier work
[19] = system: MDR clinical isolate of N. gonorrhoeae; conditions: cited from earlier work
[20] = system: A. baumannii; assay: Bacterial growth assay; format: cell-based, Acinetobacter baumannii
In short: (§2)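 Cultures were grown overnight (~16 h) in CAMHB at 37°C with shaking, then subcultured 1:100 for 2–3 h to log phase. 5×10^5 CFU/ml were dispensed into CAMHB wells holding preset drug concentrations, in triplicate. Plates were shaken at 37°C, with OD600 read automatically every 15 min for 24 h. Two or more independent repeats.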

[21] = system: K. pneumoniae; assay: Bacterial growth assay; format: cell-based, Klebsiella pneumoniae
In short: as §2

[22] = strain 30835 (JMI Laboratories)

Compound | MIC [1] [µg/mL] | MIC [2] [µg/mL] | MIC [3] [µg/mL] | MIC ([5]; strain 0010 (CDC)) [µg/mL] | MIC ([5]; strain 101434 (USAMRIID)) [µg/mL] | MIC ([5]; strain 101522 (USAMRIID)) [µg/mL] | MIC ([5]; strain 101783 (USAMRIID)) [µg/mL] | MIC [6] [µg/mL] | MIC [7] [µg/mL] | MIC [8] [µg/mL] | fold reduction of MIC in the presence of 4 μg/ml of AR-12 [1] | MIC (4 µg/ml AR-12) [1] [µg/mL] | MIC (4 µg/ml AR-12) ([5]; strain 0010) [µg/mL] | MIC [5, 22] [µg/mL] | MIC (4 µg/ml AR-12) ([5]; strain 30835) [µg/mL] | MIC (4 µg/ml AR-12) ([5]; strain 101434) [µg/mL] | MIC (4 µg/ml AR-12) ([5]; strain 101783) [µg/mL] | MIC (4 µg/ml AR-12) [6] | MIC (4 µg/ml AR-12) [7] [µg/mL] | MIC (4 µg/ml AR-12) [8] | further results
NCC(=O)Nc1ccc(-n2nc(C(F)(F)F)cc2-c2ccc3c(ccc4ccccc43)c2)cc1 [AR-12] | >128 | >128 | >128 | >64 | >64 | >64 | >64 | >64 | >64 | >64 |  |  |  |  |  |  |  |  |  |  | MIC [4]: >64 µg/mL; lowest AR-12 concentration at which the potentiating activity was observed for majority of the MDR strains ([9]; combination with polymyxin B or colistin): 4 µg/mL; MIC of AR-12 alone ([9]; panel of MDR pathogens, tested upto 64 µg/ml): > 64 µg/mL; enhancement of dansyl polymyxin B (DP) fluorescence [10]: 25–50 fold; effect on NPN fluorescence (outer membrane permeability) [11]: increased the fluorescence of NPN; bioavailability [12]: poor; AUC (0–24 hrs) ([12]; 80 mg/kg, p.o., q.d.): 41.4 µg·h/mL; Cmax ([12]; 80 mg/kg, p.o., q.d.): 2.1 µg/mL; Tmax ([12]; 80 mg/kg, p.o., q.d.): 10 h; plasma levels sustained over a 24 hrs period ([12]; 80 mg/kg, p.o., q.d.): 1.5–2.1 μg/mL and ~ 2 μg/mL; maximum tolerated dose [13]: 100 mg/kg; protein bound [14]: 99%; COX-2 inhibitory activities [15]: devoid of cyclooxygenase 2 (COX-2) inhibitory activities; direct antibacterial activity [16]: did not have any direct antibacterial activity; intracellular survival of bacteria in macrophages [17]: inhibit the intracellular survival; bacterial growth [18]: significantly inhibited the growth; bacterial proliferation [19]: reduced the proliferation
colistin | >64 |  |  | 8 | >64 | >64 | >64 | >64 | >64 | >64 | 4–16 fold | 4 | 8 | >64 | 16 | 16 | 1 | >64 µg/mL | >64 | >64 µg/mL | MIC (4 µg/ml AR-12) [4]: 16 µg/mL; fold reduction of MIC in the presence of 4 μg/ml of AR-12 ([5]; MDR K. pneumoniae (polymyxin B 7 out of 7, colistin 5 out of 7 strains tested)): 4–60 fold; MIC (4 µg/ml AR-12) ([5]; strain 101522): 8 µg/mL; fold reduction of MIC in the presence of AR-12 [9]: 4–60 fold; colistin concentration giving growth inhibition ([20]; MDR A. baumannii 34299, colistin alone): > 32 µg/mL; colistin concentration giving growth inhibition ([20]; MDR A. baumannii 34299, in the presence of 4 μg/ml AR-12): 1 µg/mL; colistin concentration giving growth inhibition ([20]; polymyxin sensitive ATCC A. baumannii 19606, colistin alone): 0.5 µg/mL; colistin concentration giving growth inhibition ([20]; polymyxin sensitive ATCC A. baumannii 19606, in the presence of 4 μg/ml AR-12): 0.015 µg/mL; colistin concentration giving growth inhibition ([21]; MDR K. pneumoniae 30835, colistin alone): 8 µg/mL; colistin concentration giving growth inhibition ([21]; MDR K. pneumoniae 30835, in the presence of 4 μg/ml AR-12): 1 µg/mL; colistin concentration giving growth inhibition ([21]; polymyxin sensitive ATCC K. pneumoniae 13833, colistin alone): 2 µg/mL; colistin concentration giving growth inhibition ([21]; polymyxin sensitive ATCC K. pneumoniae 13833, in the presence of 4 μg/ml AR-12): 0.125 µg/mL
polymyxin B | 16 | 128 | >128 | 2 | 64 | 64 | >64 | >64 | >64 | >64 | 4–16 fold | ≤2 | 2 | 128 | ≤2 | 16 | 2 | 64 µg/mL and >64 µg/mL | >64 | >64 µg/mL and 64 µg/mL | MIC (4 µg/ml AR-12) [2]: 128 µg/mL; MIC (4 µg/ml AR-12) [3]: >128 µg/mL; fold reduction of MIC in the presence of AR-12 [9]: 4–60 fold
